According to article PMC11178347 (Proteoglycan research, 2023):
Entries after “also recorded” stand apart in the source; their conditions may differ. Each block holds one substance with its values, some of them ahead of it. Ends that are not written are not given here.

Experiments:
collagen = settings: ref unpublished studies; cited from earlier work
[1] = Circular dichroism secondary structure of GQLY variants; type: physicochemical; settings: 1 mg/mL, pH 8.5 sodium borate buffer; for Antiparallel / Helix / Others / Parallel / Turn: CD far-UV 190-250 nm, BESTSEL; for Structure difference between variants by CD: SRR-hyd vs GSG-hyd
How it was run: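 Peptides at 1 mg/mL in pH 8.5 sodium borate buffer, quartz cell. Far-UV spectra 190–250 nm, baseline-corrected. Secondary-structure fractions fitted by least squares at each wavelength point, separating antiparallel β-sheet by twist angle and regular from distorted α-helix.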

[2] = Peptide association with chondroitin sulfate; type: physicochemical; settings: for Decrease in peptides associated per disaccharide / Percent Decrease in total peptide associated/GAG: with CS, before vs after 1 M NaCl and 8 M urea wash
How it was run: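 Chondroitin sulfate (10 mg/mL) reacted overnight at pH 4.5 with peptide (theoretical 16% disaccharide substitution) in 0.1 M MES/8 M urea/0.2 wt% NaCl, with EDC 0.5:1 per disaccharide or without EDC. Stopped at pH 8.5, tangential-flow filtered (10 kDa). Agitated 30 min in 1 M NaCl/8 M urea, spin-filtered (10 kDa) and water-exchanged three times. Peptide measured by A280 against standard curves, before and after wash.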

[3] = SRR-hyd conjugation to GAG backbones; type: physicochemical; settings: following salt washing
How it was run: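 Heparin, hyaluronic acid, chondroitin sulfate or dermatan sulfate (10 mg/mL) coupled to peptide with EDC (0.5:1 per disaccharide) in 0.1 M MES/8 M urea/0.2 wt% NaCl, pH 4.5, overnight. Quenched at pH 8.5, purified by tangential flow over a 10 kDa membrane, lyophilised. Peptide content from 280 nm absorbance using peptide standard curves, expressed per disaccharide (GAG mass divided by disaccharide mass).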

[4] = tested on: platelet adhesion to immobilized fibrillar collagen; experiment: Inhibition of platelet adhesion to immobilized fibrillar collagen under flow; type: cell-based; settings: even at high concentrations; human whole blood, 1000 s−1
How it was run: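 Flow channels coated with fibrillar type I collagen (100 μg/mL, 1 h, room temperature) and PBS-washed. Channels pre-incubated 1 h with test compound, or with its heparin or peptide component alone, at increasing concentrations, then flushed. Citrated human whole blood, pooled and used within 3 h, stained with Calcein-AM 30 min at 37 °C. Conjugate added to blood, perfused at 1000 s−1. Adherent platelets imaged by fluorescence and normalised to untreated control.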

platelet binding = settings: ref Biran & Pond, 2017; Linhardt et al., 2008; cited from earlier work

Substance: GQLYKSILY
Collagen binding (collagen): also binding to collagen

Substance: GQLYKSILYGSGSGSRR-NH2
Peptide association with CS, without EDC ([2]; absence of EDC, initial 10 kDa purification): equivalent
Decrease in peptides associated per disaccharide [2]: 5.7%

Substance: chondroitin sulfate [CS]
GQLY (SRR-hyd) conjugation supported by the GAG backbone [3]: same intermediate level of GQLY conjugation

Substance: dermatan sulfate [DS]
GQLY (SRR-hyd) conjugation supported by the GAG backbone [3]: same intermediate level of GQLY conjugation

The next lines start with results.

Antiparallel [1]: 25.6
Helix [1]: 6.2
Others [1]: 53.9
Parallel [1]: 0
Turn [1]: 14.3
Structure difference between variants by CD [1]: minimal difference in their structure
Decrease in peptides associated per disaccharide [2]: 1.1%
Percent Decrease in total peptide associated/GAG [2]: 15%
Substance: GQLYKSILYGSGSG-hydrazide

Antiparallel [1]: 21.8
Helix [1]: 5.5
Others [1]: 59.2
Parallel [1]: 0
Turn [1]: 13.5
Structure difference between variants by CD [1]: minimal difference in their structure
Decrease in peptides associated per disaccharide [2]: 5.2%
Percent Decrease in total peptide associated/GAG [2]: 32%
Substance: GQLYKSILYGSGSGSRR-hydrazide
Peptide association with CS, with EDC ([2]; after EDC reaction, initial 10 kDa purification): significantly more peptide association when using the SRR-hyd variant compared to the GSG-hyd variant; also recorded: more SRR-hyd associated with CS compared to the SRR-amide variant

GQLY (SRR-hyd) conjugation supported by the GAG backbone [3]: greatest GQLY conjugation
Substance: heparin
Platelet inhibition, in words [4]: no significant platelet inhibition
Platelet binding suppression (platelet binding): known to suppress platelet binding

GQLY (SRR-hyd) conjugation supported by the GAG backbone [3]: least
Substance: hyaluronic acid [HA]
